Reference: publication PMC8591627 (ACS infectious diseases, 2021)
Values after ≈ are worked out from the molar mass of the structure shown. Values joined by “and” are separate entries in the source; they are usually repeats but may differ in a detail not shown here. Equal values may be shown once.

Legend:
LAC yceI::Tn azoR3 = assay: MIC; format: cell-based, Staphylococcus aureus
[1] = Mouse pharmacokinetic study; format: in vivo; conditions: CD-1 mice, oral 25 mg/kg, 0.5-5 h
Summary of the method: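 Two female CD-1 mice received one oral 25 mg/kg dose in 20% DMA/80% PEG300. K2EDTA blood was taken pre-dose and at 0.5, 1, 3 and 5 h, and plasma was stored at −80 °C. Samples were precipitated with acetonitrile/methanol containing a verapamil internal standard and analysed by LC-MS/MS in MRM positive mode. Standard curves were made in CD-1 plasma, and QCs had to fall within 20% of nominal.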

LAC yceI::Tn strain = assay: Selection of spontaneous resistant mutants, frequency; format: cell-based, Staphylococcus aureus
LAC yceI::Tn azoR2 = assay: MIC; format: cell-based, Staphylococcus aureus
Summary of the method: (§1)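 Overnight cultures were grown in 5 mL Mueller-Hinton at 37 °C with shaking at 200 rpm. They were diluted 1/1000 into 96-well plates holding serial dilutions of test compound in Mueller-Hinton broth. Plates were sealed against drying and incubated statically at 37 °C for 18 h before reading. All strains are isogenic and in the LAC background.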

LAC pEPSA5_yceI = assay: MIC; format: cell-based, Staphylococcus aureus; conditions: for MIC: LAC pEPSA5_yceI
Summary of the method: (§2)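 LAC strains carried empty pEPSA5 or pEPSA5_yceI (yceI under a xylose-inducible promoter). They were grown overnight with or without xylose induction; for the azoR overexpression set, pEPSA strains were cultured with 1% xylose. The 1/1000 inoculum went into Mueller-Hinton broth with serial compound dilutions, incubated statically at 37 °C for 18 h. Values represent three independent experiments.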

S. aureus (ATCC 43300) = assay: Nitric oxide release assay, Griess reagent; format: cell-based, Staphylococcus aureus; conditions: 100 μM, over 48 h; positive control DEA-NONOate
Summary of the method: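 ATCC 43300 was grown in Mueller-Hinton medium to OD600 0.4 and split three ways: untreated, 100 μM test compound, or 100 μM DEA-NONOate. At 24 and 48 h, samples were centrifuged and supernatants were mixed with fresh Griess reagent for 30 min at room temperature. Absorbance at 548 nm was converted to nitrite against sodium nitrite standards (50–0.78 μM, 2-fold) made in medium.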

MSSA ATCC 25923 = assay: MIC, drug susceptibility assay; format: cell-based, Staphylococcus aureus; conditions: 18 h, 37 °C, visual inspection
S. aureus LAC pLL39 = assay: MIC; format: cell-based, Staphylococcus aureus; conditions: genotype pLL39, LAC background
[2] = tested on: JSF-3151–resistant strains; assay: MIC versus JSF-3151-resistant strains compared to the parental strain; format: cell-based, Staphylococcus aureus; conditions: yceI promoter mutants versus parent
LAC yceI::Tn pCM28 = assay: MIC; format: cell-based, Staphylococcus aureus
Summary of the method: as §1

MRSA ATCC 43300 = assay: MIC, drug susceptibility assay; format: cell-based, Staphylococcus aureus; conditions: 18 h, 37 °C, visual inspection
LAC pEPSA5 = assay: MIC; format: cell-based, Staphylococcus aureus
Summary of the method: as §2

[3] = tested on: S. aureus LAC pLL39_yceI3; assay: MIC; format: cell-based, Staphylococcus aureus; conditions: genotype pLL39_yceI3, LAC background

Question: What does the source list for O=C(Nc1cc(Cl)cc2cccnc12)c1ccc([N+](=O)[O-])s1 [JSF-3151]?
Answer: MIC shift versus yceI::Tn parental strain (LAC yceI::Tn azoR3; azoR3 (Thr121Ile)): 64 fold; MIC (LAC yceI::Tn azoR3; genotype yceI::Tn azoR3): >50 µg/mL; mouse plasma level relative to MIC [1]: inability to reach the MIC over a 5 h time period; frequency of heritable resistance (LAC yceI::Tn strain): approximately 3 x 10^−8; MIC shift versus yceI::Tn parental strain (LAC yceI::Tn azoR2; azoR2 (Trp60stop)): 32 fold; MIC (LAC yceI::Tn azoR2; genotype yceI::Tn azoR2): 25 µg/mL (≈ 74.9 µM); MIC (LAC pEPSA5_yceI; growth with xylose +): >50 µg/mL; MIC (LAC pEPSA5_yceI; growth with xylose −): 3.1 µg/mL (≈ 9.29 µM); resistance versus strain carrying empty vector pEPSA5 (LAC pEPSA5_yceI; overnight induction with xylose): > 64 fold; NO• production as nitrite in supernatant (Griess reagent) (S. aureus (ATCC 43300)): neither DAF-FM (over 2 h) nor the Griess reagent (over 48 h) evidenced NO• production; MSSA ATCC 25923 MIC (MSSA ATCC 25923): 1.6 μg/mL and 4.8 μM; MSSA ATCC 25923 MIC (MSSA ATCC 25923; listed as Z296972134 (3151)): 1.6 μg/mL and 4.8 μM; MIC (S. aureus LAC pLL39): 6.2 µg/mL (≈ 18.6 µM); loss of susceptibility of three representative mutants [2]: > 16 fold; MIC (LAC yceI::Tn pCM28): 0.78 µg/mL (≈ 2.34 µM); MRSA ATCC 43300 MIC (MRSA ATCC 43300): 4.0 μg/mL and 12 μM; MRSA ATCC 43300 MIC (MRSA ATCC 43300; listed as Z296972134 (3151)): 4.0 μg/mL and 12 μM; MIC (LAC pEPSA5; LAC pEPSA5, cultured with 1% xylose (Table 6)): 1.5 µg/mL (≈ 4.49 µM); MIC (LAC pEPSA5; LAC pEPSA5, growth with xylose +): 0.78 µg/mL; MIC (LAC pEPSA5; LAC pEPSA5, growth with xylose −): 0.78 µg/mL (≈ 2.34 µM); MIC [3]: 50 µg/mL (≈ 150 µM)
